Results reported in ChEMBL document CHEMBL2062483, “Design of Bcl-2 and Bcl-xL inhibitors with subnanomolar binding affinities based upon a new scaffold” (J Med Chem, 2012).
pIC50, pKi: −log10 of the molar value. Calls of active or inactive are those of the source. The rule behind the calls is not given here.

What was measured:
Bcl-2-like protein 1 = Bcl-2-like protein 1 (Homo sapiens, UniProt Q07817); test: Binding affinity to N-terminus 8X His-tagged human Bcl-xL expressed in Escherichia coli BL21 (DE3) cells after 2 hrs by fluorescence polarization assay
In short: (§1)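 Competitive FP binding: serially diluted inhibitor in DMSO added to preincubated protein/fluorescent probe complex, 2 h at room temperature with gentle shaking. Final protein/probe: Bcl-2 1.5 nM/1 nM; Bcl-xL 10 nM/2 nM; Mcl-1 20 nM/2 nM. IC50 from nonlinear regression; Ki calculated from IC50, probe Kd and protein/probe concentrations.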

[1] = Growth inhibition of human NCI-H146 cells after 4 days by WST8 assay; format: functional, cell-based; settings: NCI-H146, 96 h
[2] = target: Induced myeloid leukemia cell differentiation protein Mcl-1 (Homo sapiens, UniProt Q07820); test: Binding affinity to N-terminus 8X His-tagged human Mcl1 expressed in Escherichia coli BL21 (DE3) cells after 2 hrs by fluorescence polarization assay; in short: as §1
[3] = target: Apoptosis regulator Bcl-2 (Homo sapiens, UniProt P10415); test: Binding affinity to N-terminus 6X His-tagged human Bcl2 expressed in Escherichia coli BL21 (DE3) cells after 2 hrs by fluorescence polarization assay; in short: as §1
NCI-H1417 = test: Growth inhibition of human NCI-H1417 cells after 4 days by WST8 assay; format: functional, cell-based; settings: NCI-H1417, 96 h
[4] = Cytotoxicity against human NCI-H146 cells assessed as cell death at 300 nM after 24 hrs by trypan blue assay; format: functional
In short: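 H146 human small cell lung cancer line, grown in RPMI-1640 with 10% FBS, exposed to compound for 24 h. Cells then harvested and stained with trypan blue. Blue-stained or morphologically unhealthy cells counted as dead, with at least 100 cells scored per sample.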

NCI-H146 [5] = test: Cytotoxicity against human NCI-H146 cells assessed as cell death at 30 to 100 nM after 24 hrs by trypan blue assay; format: functional, cell-based
In short: (§2)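 H146 cells exposed to compound for 24 h, then harvested and stained with trypan blue. Cells staining blue or looking morphologically unhealthy were scored dead; at least 100 cells counted per sample.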

NCI-H146 [6] = test: Induction of apoptosis in human NCI-H146 cells assessed as PARP cleavage at 100 nM after 24 hrs by Western blot analysis; format: functional, cell-based
In short: (§3)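 H146 cells treated 24 h, lysed on ice 20 min in RIPA buffer (1% NP40, 0.5% Na-deoxycholate, 0.1% SDS in PBS) with 1 μmol/L PMSF and protease inhibitors. Lysates cleared, protein quantified, run on 4–20% SDS-PAGE, blotted to PVDF, blocked in 5% milk. Rabbit anti-PARP and anti-caspase-3, GAPDH loading control; HRP secondary with chemiluminescent detection.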

NCI-H146 [7] = test: Induction of apoptosis in human NCI-H146 cells assessed as caspase 3 cleavage at 100 nM after 24 hrs by Western blot analysis; format: functional, cell-based; in short: as §3
NCI-H146 [8] = test: Cytotoxicity against human NCI-H146 cells assessed as cell death after 24 hrs by trypan blue assay; format: functional, cell-based; in short: as §2

Apoptosis regulator Bcl-2, sequence (P10415 whole entry): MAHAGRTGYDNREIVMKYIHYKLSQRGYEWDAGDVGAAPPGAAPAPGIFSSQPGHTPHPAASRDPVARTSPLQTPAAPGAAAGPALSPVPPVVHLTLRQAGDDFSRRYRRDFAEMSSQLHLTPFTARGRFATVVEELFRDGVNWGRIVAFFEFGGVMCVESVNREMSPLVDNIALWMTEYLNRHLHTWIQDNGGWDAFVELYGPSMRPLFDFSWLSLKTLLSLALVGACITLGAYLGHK
Induced myeloid leukemia cell differentiation protein Mcl-1, sequence (Q07820 whole entry): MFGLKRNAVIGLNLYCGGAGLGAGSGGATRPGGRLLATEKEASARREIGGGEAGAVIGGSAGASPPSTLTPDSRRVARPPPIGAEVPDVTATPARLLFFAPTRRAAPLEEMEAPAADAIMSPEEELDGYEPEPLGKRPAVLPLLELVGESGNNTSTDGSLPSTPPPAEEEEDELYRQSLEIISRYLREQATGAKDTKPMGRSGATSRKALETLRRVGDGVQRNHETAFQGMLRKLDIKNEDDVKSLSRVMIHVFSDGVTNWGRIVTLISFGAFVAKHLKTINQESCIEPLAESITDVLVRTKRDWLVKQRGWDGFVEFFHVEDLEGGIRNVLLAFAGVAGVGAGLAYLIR
Bcl-2-like protein 1, sequence (Q07817 whole entry): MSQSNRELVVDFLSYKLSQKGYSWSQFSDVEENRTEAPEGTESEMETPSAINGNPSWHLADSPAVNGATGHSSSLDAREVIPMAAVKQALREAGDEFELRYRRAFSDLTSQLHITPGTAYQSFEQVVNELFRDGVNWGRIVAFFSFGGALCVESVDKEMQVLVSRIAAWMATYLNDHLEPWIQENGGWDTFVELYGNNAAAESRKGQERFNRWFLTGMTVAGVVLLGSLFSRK

Row | pIC50 (Bcl-2-like protein 1) | pKi (Bcl-2-like protein 1) | pIC50 [2] | pIC50 [3] | pKi [3] | pIC50 (NCI-H1417) | SMILES | pIC50 [1] | Activity [4] | Activity (NCI-H146 [5]) | Activity (NCI-H146 [6]) | Activity (NCI-H146 [7]) | Activity (NCI-H146 [8])
1 | 3.34 | – | < 4.00 | 3.67 | 4.11 | < 5.00 | CN1CCN(CCCNC(=O)c2c(-c3ccccc3)c(-c3ccc(Cl)cc3)cn2CC[C@H](O)CO)CC1 | < 5.00 | – | – | – | – | –
2 | – | – | < 4.00 | – | – | < 5.00 | CN(C)CC[C@H](CSc1ccccc1)Nc1ccc(S(=O)(=O)Nc2ccc(N3CCNCC3)cc2)cc1[N+](=O)[O-] | < 5.00 | – | – | – | – | –
3 | 8.31 | > 9.00 | < 5.00 | 9.22 | > 9.22 | 6.19 | CN(C)CC[C@H](CSc1ccccc1)Nc1ccc(S(=O)(=O)Nc2ccc(N3CCN(c4cccc(-c5c(-c6ccc(Cl)cc6)cn(C)c5C(=O)NCCCN5CCN(C)CC5)c4)CC3)cc2)cc1[N+](=O)[O-] | 6.37 | – | – | – | – | –
4 | 8.32 | > 9.00 | < 5.00 | 8.85 | > 9.22 | < 5.00 | CN(C)CC[C@H](CSc1ccccc1)Nc1ccc(S(=O)(=O)Nc2ccc(-c3cn(-c4cccc(-c5c(-c6ccc(Cl)cc6)cn(CC[C@H](O)CO)c5C(=O)NCCCN5CCN(C)CC5)c4)nn3)cc2)cc1[N+](=O)[O-] | < 5.00 | – | – | – | – | –
5 | 3.62 | 4.12 | < 4.00 | < 4.00 | – | < 5.00 | CN(C)CC[C@H](CSc1ccccc1)Nc1ccc(S(N)(=O)=O)cc1[N+](=O)[O-] | < 5.00 | – | – | – | – | –
6 | 8.21 | > 9.00 | < 5.00 | 8.06 | 8.70 | < 5.00 | CN(C)CC[C@H](CSc1ccccc1)Nc1ccc(S(=O)(=O)NC(=O)c2ccc(N3CCN(c4cccc(-c5c(-c6ccc(Cl)cc6)cn(CC[C@H](O)CO)c5C(=O)NCCCN5CCN(C)CC5)c4)CC3)cc2)cc1[N+](=O)[O-] | < 5.00 | – | – | – | – | –
7 | 8.24 | > 9.00 | < 5.00 | 8.72 | – | < 5.00 | CN(C)CC[C@H](CSc1ccccc1)Nc1ccc(S(=O)(=O)NC(=O)c2ccc(C#Cc3cccc(-c4c(-c5ccc(Cl)cc5)cn(CC[C@H](O)CO)c4C(=O)NCCCN4CCN(C)CC4)c3)cc2)cc1[N+](=O)[O-] | < 5.00 | – | – | – | – | –
8 | 7.90 | 8.77 | < 5.70 | 7.34 | 7.94 | 5.14 | CCOC(=O)c1c(-c2cccc(N3CCN(c4ccc(NS(=O)(=O)c5ccc(N[C@H](CCN(C)C)CSc6ccccc6)c([N+](=O)[O-])c5)cc4)CC3)c2)c(-c2ccc(Cl)cc2)cn1C | 5.31 | – | – | – | – | –
9 | 7.05 | 7.61 | < 5.00 | 7.07 | 7.66 | < 5.00 | CN(C)CC[C@H](CSc1ccccc1)Nc1ccc(S(=O)(=O)Nc2ccc(N3CCN(Cc4ccccc4-c4ccc(Cl)cc4)CC3)cc2)cc1[N+](=O)[O-] | < 5.00 | – | – | – | – | –
10 | 7.36 | 7.95 | < 5.00 | 7.22 | 7.81 | < 5.00 | CN(C)CC[C@H](CSc1ccccc1)Nc1ccc(S(=O)(=O)Nc2ccc(NCCNc3cccc(-c4c(-c5ccc(Cl)cc5)cn(CC[C@H](O)CO)c4C(=O)NCCCN4CCN(C)CC4)c3)cc2)cc1[N+](=O)[O-] | < 5.00 | – | – | – | – | –
11 | 8.21 | > 9.00 | < 5.00 | 8.89 | > 9.22 | 5.74 | CN(C)CC[C@H](CSc1ccccc1)Nc1ccc(S(=O)(=O)Nc2ccc(N3CCN(c4cccc(-c5c(-c6ccc(Cl)cc6)cn(CC[C@H](O)CO)c5C(=O)NCCCN5CCN(C)CC5)c4)CC3)cc2)cc1[N+](=O)[O-] | 5.70 | – | – | – | – | –

The remaining lines, values behind:

Row | SMILES | pIC50 (Bcl-2-like protein 1) | pKi (Bcl-2-like protein 1) | pIC50 [2] | pIC50 [3] | pKi [3] | pIC50 (NCI-H1417) | pIC50 [1] | Activity [4] | Activity (NCI-H146 [5]) | Activity (NCI-H146 [6]) | Activity (NCI-H146 [7]) | Activity (NCI-H146 [8])
12 | CN(C)CC[C@H](CSc1ccccc1)Nc1ccc(S(=O)(=O)Nc2ccc(N3CCN(c4ccc(-c5c(-c6ccc(Cl)cc6)cn(CC[C@H](O)CO)c5C(=O)NCCCN5CCN(C)CC5)cc4)CC3)cc2)cc1[N+](=O)[O-] | 8.12 | > 9.00 | < 5.00 | 7.47 | 8.07 | 5.48 | 5.60 | – | – | – | – | –
13 | CN(C)CC[C@H](CSc1ccccc1)Nc1ccc(S(=O)(=O)NC(=O)c2ccc(N3CCN(Cc4ccccc4-c4ccc(Cl)cc4)CC3)cc2)cc1[N+](=O)[O-] [ABT 737] | – | – | – | – | – | 6.89 | 7.01 | – | – | – | – | –
14 | CN(C)CC[C@H](CSc1ccccc1)Nc1ccc(S(=O)(=O)Nc2ccc(C#Cc3cccc(-c4c(-c5ccc(Cl)cc5)cn(CC[C@H](O)CO)c4C(=O)NCCCN4CCN(C)CC4)c3)cc2)cc1[N+](=O)[O-] | 7.90 | 8.77 | < 5.00 | 8.18 | 8.82 | < 5.00 | < 5.00 | – | – | – | – | –
15 | CCc1c(-c2ccc(Cl)cc2)c(-c2cccc(N3CCN(c4ccc(NS(=O)(=O)c5ccc(N[C@H](CCN(C)C)CSc6ccccc6)c([N+](=O)[O-])c5)cc4)CC3)c2)c(C(=O)O)n1C | 8.12 | > 9.00 | < 5.70 | – | – | – | – | >70% | Active | Active | Active | Dose-dependent effect
16 | CN(C)CC[C@H](CSc1ccccc1)Nc1ccc(S(=O)(=O)Nc2ccccc2)cc1[N+](=O)[O-] | 3.26 | 3.78 | < 4.00 | < 4.00 | – | < 5.00 | < 5.00 | – | – | – | – | –
17 | CN(C)CC[C@H](CSc1ccccc1)Nc1ccc(S(=O)(=O)Nc2ccc(N3CCN(c4cccc(-c5cn(C)cc5-c5ccc(Cl)cc5)c4)CC3)cc2)cc1[N+](=O)[O-] | 7.46 | 8.08 | < 5.70 | 7.08 | 7.68 | < 5.00 | < 5.00 | – | – | – | – | –
18 | CNC(=O)c1c(-c2cccc(N3CCN(c4ccc(NS(=O)(=O)c5ccc(N[C@H](CCN(C)C)CSc6ccccc6)c([N+](=O)[O-])c5)cc4)CC3)c2)c(-c2ccc(Cl)cc2)cn1C | 8.20 | > 9.00 | < 5.70 | 8.28 | 8.92 | 6.19 | 6.40 | – | – | – | – | –
19 | CN(C)CC[C@H](CSc1ccccc1)Nc1ccc(S(=O)(=O)Nc2ccc(N3CCN(c4cccc(-c5c(-c6ccc(Cl)cc6)cn(C)c5C(=O)O)c4)CC3)cc2)cc1[N+](=O)[O-] | 8.44 | > 9.00 | < 5.70 | 8.77 | > 9.22 | 6.26 | 6.47 | – | – | Active | Active | Dose-dependent effect
